Assay outcomes as filed in PubChem BioAssay.
SENP6 block = SENP6 protease inhibitors, primary screen, biochemical, luminescence, uHTS; Sentrin-specific protease 6 (Homo sapiens), Q9GZR1; Recombinant SENP6 catalytic domain, aminoluciferin luminescence; inhibition, % at 10 µM; 1.8% of 330,000 active; AID 2599, 2010;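 active = inhibition above about 50% at the single tested dose, limit read from the data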;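 note: plate controls were DMSO wells with enzyme for no effect and DMSO wells lacking enzyme for full effect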
UBC13 inh = UBC13 polyubiquitin chain formation inhibitors, primary screen, biochemical, TR-FRET, uHTS. 0.47% of 330,000 active. inhibition, % at 20 µM. AID 485273, 2010; in the data active = inhibition above about 45%, passing the limit was not always enough
SENP8 block-1 = human SENP8 protease inhibitors, primary screen, biochemical, fluorescence, Nedd8 protein substrate, uHTS. Sentrin-specific protease 8 (Homo sapiens), Q96LD8. recombinant SENP8. inhibition, % at 20 µM. 0.64% of 360,000 active. AID 602440, 2012; in the data active = inhibition mostly above about 40%, no sharp cut-off; inactive = mostly below about 27%
Target sequence (Q96LD8 whole entry, looked up): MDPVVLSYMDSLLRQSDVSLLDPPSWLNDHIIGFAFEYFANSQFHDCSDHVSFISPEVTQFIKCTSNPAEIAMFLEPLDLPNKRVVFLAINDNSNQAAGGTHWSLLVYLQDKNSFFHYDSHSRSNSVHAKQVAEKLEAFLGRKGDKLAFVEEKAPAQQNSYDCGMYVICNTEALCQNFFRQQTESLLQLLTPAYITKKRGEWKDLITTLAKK
SENP7 inh = SENP7 protease inhibitors, primary screen, biochemical, luminescence, uHTS | recombinant SENP7, Z-RLRGG-aminoluciferin luminescence, 40 min | inhibition, % at 5 µM | 1.5% of 330,000 active;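 active = inhibition above about 50% at the single test dose, limit read from the data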;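 note: plate controls were DMSO with enzyme for no effect and no enzyme buffer wells for full effect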
Target sequence (Q9BQF6 706-1050 limits assumed): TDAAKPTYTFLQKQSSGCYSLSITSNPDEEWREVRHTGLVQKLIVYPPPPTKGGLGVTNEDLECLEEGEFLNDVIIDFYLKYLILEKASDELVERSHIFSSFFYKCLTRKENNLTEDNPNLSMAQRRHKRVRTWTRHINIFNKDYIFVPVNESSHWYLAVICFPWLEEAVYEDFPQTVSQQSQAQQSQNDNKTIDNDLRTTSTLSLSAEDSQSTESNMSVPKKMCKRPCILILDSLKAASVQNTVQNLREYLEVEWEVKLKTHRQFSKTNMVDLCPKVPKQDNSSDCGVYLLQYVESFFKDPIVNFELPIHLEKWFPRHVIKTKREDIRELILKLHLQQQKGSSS
SENP8 block-2 = SENP8 protease inhibitors, primary screen, biochemical, luminescence. inhibition, % at 10 µM. Sentrin-specific protease 8 (Homo sapiens), Q96LD8. 1.2% of 330,000 active. purified SENP8, Z-RLRGG-aminoluciferin cleavage; in the data active = inhibition above about 50%
Apaf-1 inh = inhibitors of human Apaf-1 apoptosome, primary screen, biochemical, DEVD-Rh110 fluorescence, uHTS; reconstituted apoptosome caspase-3 activity; inhibition, % at 20 µM; 0.71% of 330,000 active; active = inhibition of at least 40% at 20 µM;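 note: plate controls were DMSO wells for no effect and DEVD-CHO caspase inhibitor wells for full effect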
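Assay system: Apoptosome proteins | Medium: pH 7.5 Hepes buffer with CHAPS, BSA, DTT | Also added: Cytochrome c and DEVD-Rh110 substrate | Times: 30 min plus 50 min, RT | Detection: Rhodamine 110 fluorescence at Ex 480/Em 540 nm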
SENP8 confirm = SENP8 protease inhibitors, retest, confirmation, biochemical, luminescence, single concentration; AID 488912, 2010; shares compounds with SENP7 inh; inhibition, % at 12.5 µM; 40% of 6,200 active; Recombinant SENP8, Z-RLRGG-aminoluciferin luminescence, 60 min;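 active = mean inhibition across replicates above about 50%, limit read from the data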
SENP6 conf = SENP6 protease inhibitors, confirmation, biochemical, luminescence, single concentration | AID 488915, 2010 | inhibition, % at 12.5 µM | 58% of 6,200 active | shares compounds with SENP7 inh | recombinant SENP6, Z-RLRGG-aminoluciferin luminescence
SENP7 conf = SENP7 protease inhibitors, retest, confirmation, biochemical, luminescence, single concentration. recombinant SENP7, Z-RLRGG-aminoluciferin luminescence, 40 min. shares compounds with SENP7 inh. AID 488917, 2010. 69% of 6,200 active. inhibition, % at 12.5 µM
Casp3 SENP sel = caspase-3 protease inhibitors, confirmation, selectivity assay for SENP inhibitor project, biochemical, single concentration. shares compounds with SENP7 inh. purified caspase-3, Z-DEVD-aminoluciferin luminescence, 60 min. inhibition, % at 12.5 µM. 60% of 6,200 active;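 active = mean inhibition above about 50%, limit read from the data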;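 note: plate controls were enzyme with DMSO for no effect and wells without caspase-3 for full effect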
Luc interf = counter-screen for SENP inhibitors: luminescence interference. inhibition, % at 12.5 µM. shares compounds with SENP7 inh. Pre-incubated SENP8/Z-RLRGG-aminoluciferin, luciferase luminescence interference. 39% of 6,200 active. AID 488919;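 active = mean inhibition above about 50% when retested at one dose, limit read from the data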;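 note: plate controls were DMSO wells with completed reaction for no effect and substrate without enzyme for full effect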
* marks the source's active call; other numbers are inactive results; x = no result given. A selection: hits, their analogues and other compounds. The true share with any hit is near 3%.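 Rule for the calls, unless noted: active = mean inhibition above about 50% in the one-dose retest (limit read from the data); inactive = the rest.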

SMILES	SENP6 block	UBC13 inh	SENP8 block-1	SENP7 inh	SENP8 block-2	Apaf-1 inh	SENP8 confirm	SENP6 conf	SENP7 conf	Casp3 SENP sel	Luc interf
CC(C)C(=O)Nc1ccc2nn(-c3ccc(F)cc3)nc2c1	71*	11	-436	85*	53*	-95	16	31	66*	26	8
Nc1ccccc1C(=O)N1CCc2ccccc21	55*	-8	-42	-16	14	-3	42	36	25	43	55*
C[C@H](CO)N1C[C@H](C)[C@@H](CN(C)Cc2ccc(C(=O)O)cc2)Oc2c(cccc2N(C)C)C1=O	2	9	14	5	2	-2	x	x	x	x	x
Cc1ccc(NC(=O)c2cc3ccccc3oc2=N)cc1	58*	-10	19	90*	33	19	16	16	7	20	6
CCC(C)(O)c1[nH]c2ccc(C#N)cc2c1C (centres undefined)	-17	-11	-42	13	-11	11	x	x	x	x	x
CCCCCCCCCC(=O)O	10	8	7	1	11	-10	x	x	x	x	x
CN(C)CCCN(C(=O)c1ccc(Br)s1)c1nc2cc3c(cc2s1)OCCO3	1	32	-15	2	-8	26	x	x	x	x	x
S=C(NCCSCc1ccc(Cl)cc1)Nc1ccccc1	-14	4	8	1	-4	-2	x	x	x	x	x
O=C1COc2ccc(OCc3ccc(F)cc3)cc21	71*	-4	12	64*	48	2	68*	67*	89*	76*	50*
COc1ccc(C2c3ccc(O)cc3Oc3ncn4nc(-c5ccncc5)nc4c32)cc1OC (centres undefined)	67*	4	8	-2	8	-16	12	8	5	2	-3
O=C(Oc1ccc(-c2cnc3ccccc3n2)cc1)c1ccc(Br)o1	51*	2	-47	75*	42	-3	13	22	24	64*	20
O=C(CC1Nc2ccccc2NC1=O)Nc1cc(Cl)cc(Cl)c1 (centres undefined)	-9	1	-301	-1	-6	24	x	x	x	x	x
C/C(=C\C(=O)c1ccc(C)cc1)Nc1cccc(O)c1	84*	0	16	-21	76*	17	82*	87*	98*	70*	88*
O=C1C(=O)c2ccccc2C(O)=C1CCCCl	55*	-61	21	8	26	83*	53*	66*	13	8	1
Clc1cc(Cl)c2nc(N3CCCC3)sc2c1	-1	-12	8	36	29	21	x	x	x	x	x
COc1cc(C(=O)NCCOc2ccccc2C)cc(OC)c1OC	-4	4	13	3	3	2	x	x	x	x	x
Cc1ccc(N=Cc2c(O)c3ccccc3oc2=O)c(C)c1	42	5	-152	86*	46	-10	53*	52*	35	44	2
C#CCOCCOCCOCCNc1nc(N2CCN(C(=O)[C@H](CCC(=O)O)n3cc(C(N)CO)nn3)CC2)nc(N2CCN(C(=O)[C@H](Cc3cc4ccccc4[nH]3)n3cc(C(N)[C@H](C)CC)nn3)CC2)n1 (some centres undefined)	-21	25	5	6	-5	31	x	x	x	x	x
COc1cccc(N=Cc2c(O)c3ccccc3oc2=O)c1	62*	-10	-311	27	9	8	18	22	76*	15	13
COC(=O)C1=C(C)N(Cc2ccccc2)C(=O)N[C@H]1c1cccc(C(F)(F)F)c1	-17	5	1	-17	-7	25	x	x	x	x	x
Cc1cccc(/C=C2\CCC(=C3SCCCS3)C2=O)c1	91*	-13	17	92*	93*	23	20	22	5	23	-6
CCCOC(=O)c1ccc(NC(=O)c2cc(=O)[nH]c3ccccc23)cc1	-10	-13	-42	-6	-7	-1	x	x	x	x	x
CN(C)c1ccc(/C=N/NC(=O)C(=O)N2CCCCCC2)cc1	-12	-6	-67	8	86*	0	4	9	14	3	5
CCC/C(C#Cc1ccsc1)=C1/c2ccccc2C(=O)N1c1ccccc1	0	-30	-247	-1	-9	25	x	x	x	x	x
O=c1oc(-c2cccs2)nc2sc3c(c12)CCC3	23	1	-127	-16	15	-11	x	x	x	x	x
SMILES	SENP6 block	UBC13 inh	SENP8 block-1	SENP7 inh	SENP8 block-2	Apaf-1 inh	SENP8 confirm	SENP6 conf	SENP7 conf	Casp3 SENP sel	Luc interf
COc1cc(N/N=C/c2ccccc2O)ncn1	74*	-15	-19	71*	1	0	63*	63*	89*	75*	59*
O=c1c2ccccc2nc2n1CCc1c-2[nH]c2ccccc12	64*	-4	-378	89*	48	2	33	29	28	25	19
COc1cccc(NC(=S)NCc2ccc3c(c2)cc(C)n3C)c1	x	x	-5	x	x	x	x	x	x	x	x
O=C1NC(=O)/C(=C\c2ccc(OCc3cccc(C(=O)O)c3)c(Cl)c2)N1	95*	1	-179	77*	90*	3	-16	93*	101*	30	71*
Cc1ccc(NC(=O)O/N=C/c2c(C)nn(C(C)(C)C)c2C)cc1Cl	52*	2	13	52*	47	5	10	46	42	1	-3
Fc1ccc2nc(N3CCCC3)sc2c1	31	1	4	56*	44	-22	-8	46	85*	69*	15
O=C(CCCc1nc2ccccc2s1)NC1CCOC1=O (centres undefined)	-6	3	6	4	4	-12	x	x	x	x	x
